Values after ≈ are worked out from the molar mass of the structure shown.
How the values were obtained:
Pseudomonas aeruginosa [1] = assay: Antibacterial activity against Pseudomonas aeruginosa NCTC 13437 assessed as bacterial growth inhibition incubated for overnight by microbroth dilution method; type: functional
Summary of the method: (§1)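 Broth microdilution in Tryptic Soy Broth. DMSO stocks were diluted in TSB as 2-fold series. Overnight TSB cultures were back-diluted to OD 0.01 and mixed 1:1 with compound. Incubation was overnight at 37 °C. MIC was the lowest concentration without visible growth (<0.1 OD600). DMSO vehicle was checked at equivalent concentrations.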

Staphylococcus aureus [2] = assay: Antibacterial activity against methicillin sensitive Staphylococcus aureus ATCC 9144 assessed as bacterial growth inhibition incubated for overnight by microbroth dilution method; type: functional
Summary of the method: (§2)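 Microbroth dilution in Tryptic Soy Broth. DMSO stocks were diluted in TSB as 2-fold series. Overnight TSB cultures were back-diluted to OD 0.01 and mixed 1:1 with compound. Incubation was overnight at 37 °C. MIC is the lowest concentration with no visible growth (<0.1 OD600). DMSO at equivalent concentrations was checked.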

Staphylococcus aureus [3] = assay: Antibacterial activity against methicillin resistant Staphylococcus aureus NCTC 13616 assessed as bacterial growth inhibition incubated for overnight by microbroth dilution method; type: functional; summary of the method: as §2
Staphylococcus aureus [4] = assay: Antibacterial activity against methicillin resistant Staphylococcus aureus USA 300 assessed as bacterial growth inhibition incubated for overnight by microbroth dilution method; type: functional; summary of the method: as §2
Enterococcus faecalis [5] = assay: Antibacterial activity against vancomycin resistant Enterococcus faecalis NCTC 12201 assessed as bacterial growth inhibition incubated for overnight by microbroth dilution method; type: functional; summary of the method: as §2
Enterococcus faecium = assay: Antibacterial activity against vancomycin resistant Enterococcus faecium NCTC 12204 assessed as bacterial growth inhibition incubated for overnight by microbroth dilution method; type: functional; summary of the method: as §2
Acinetobacter baumannii [6] = assay: Antibacterial activity against Acinetobacter baumannii AYE assessed as bacterial growth inhibition incubated for overnight by microbroth dilution method; type: functional; summary of the method: as §1
Acinetobacter baumannii [7] = assay: Antibacterial activity against Acinetobacter baumannii ATCC 17978 assessed as bacterial growth inhibition incubated for overnight by microbroth dilution method; type: functional; summary of the method: as §1
Pseudomonas aeruginosa [8] = assay: Antibacterial activity against Pseudomonas aeruginosa PAO1 assessed as bacterial growth inhibition incubated for overnight by microbroth dilution method; type: functional; summary of the method: as §1
Escherichia coli [9] = assay: Antibacterial activity against Escherichia coli NCTC 12923 assessed as bacterial growth inhibition incubated for overnight by microbroth dilution method; type: functional; summary of the method: as §1
Klebsiella pneumoniae [10] = assay: Synergistic antibacterial activity against Klebsiella pneumoniae NCTC 13368 assessed as rifampicin MIC at <=0.25 times MIC incubated for overnight by microbroth dilution checkerboard assay; type: functional
Summary of the method: (§3)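 Checkerboard microdilution under MIC conditions (TSB, overnight, 37 °C). Two-fold series of each agent were combined on one plate before bacteria were added, and single-agent MICs were measured on the same plate. FIC = sum of combination MIC/alone MIC for each agent, taken from the most synergistic well. Three independent repeats, mean ± SD. ≤0.5 was taken as strong synergy and 0.5–<1 as weak.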

Klebsiella pneumoniae [11] = assay: Synergistic antibacterial activity against […] Klebsiella pneumoniae M6 assessed as rifampicin MIC at <=0.25 times MIC incubated for overnight by microbroth dilution checkerboard assay; type: functional
Summary of the method: (§4)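 Checkerboard run under the MIC conditions (TSB, overnight, 37 °C). Antibiotic and lipoguanidine 2-fold series were combined on one plate before bacteria were added. Growth/no-growth was scored as for the MIC (<0.1 OD600). Single-agent MICs were measured on the same plates. Three independent repeats were done.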

Acinetobacter baumannii [12] = assay: Synergistic antibacterial activity against Acinetobacter baumannii AYE assessed as rifampicin MIC at <=0.25 times MIC incubated for overnight by microbroth dilution checkerboard assay; type: functional; summary of the method: as §3
Acinetobacter baumannii [13] = assay: Synergistic antibacterial activity against Acinetobacter baumannii ATCC 17978 assessed as rifampicin MIC at <=0.25 times MIC incubated for overnight by microbroth dilution checkerboard assay; type: functional; summary of the method: as §3
Pseudomonas aeruginosa [14] = assay: Synergistic antibacterial activity against Pseudomonas aeruginosa PAO1 assessed as rifampicin MIC at <=0.25 times MIC incubated for overnight by microbroth dilution checkerboard assay; type: functional
Summary of the method: (§5)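 Checkerboard microdilution in Tryptic Soy Broth, run like the MIC assay. Overnight TSB cultures were back-diluted to OD 0.01 and added 1:1 to the combined two-fold series of both agents, then incubated overnight at 37 °C. Growth/no-growth was called at <0.1 OD600. MICs alone were read on the same plates. FIC index came from the most synergistic well; three independent repeats, mean ± SD.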

Pseudomonas aeruginosa [15] = assay: Synergistic antibacterial activity against Pseudomonas aeruginosa NCTC 13437 assessed as rifampicin MIC at <=0.25 times MIC incubated for overnight by microbroth dilution checkerboard assay; type: functional; summary of the method: as §5
Escherichia coli [16] = assay: Synergistic antibacterial activity against Escherichia coli NCTC 12923 assessed as rifampicin MIC at <=0.25 times MIC incubated for overnight by microbroth dilution checkerboard assay; type: functional; summary of the method: as §3
Staphylococcus aureus [17] = assay: Antibacterial activity against methicillin sensitive Staphylococcus aureus 1199B assessed as bacterial growth inhibition incubated for overnight by microbroth dilution method; type: functional; summary of the method: as §2
Klebsiella pneumoniae [18] = assay: Synergistic antibacterial activity against Klebsiella pneumoniae NCTC 13368 assessed as bacterial growth inhibition incubated for overnight in presence of PBMN by microbroth dilution method relative to control; type: functional
Summary of the method: (§6)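 Adapted broth microdilution in TSB. The test compound was in a 2-fold dilution series, with PMBN added at a fixed 30 µg/mL. Bacteria at OD 0.02 were added, and plates were incubated overnight at 37 °C. Growth/no growth was read as for the MIC (<0.1 OD600).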

Klebsiella pneumoniae [19] = assay: Synergistic antibacterial activity against Klebsiella pneumoniae M6 assessed as bacterial growth inhibition incubated for overnight in presence of PBMN by microbroth dilution method relative to control; type: functional; summary of the method: as §6
Acinetobacter baumannii [20] = assay: Synergistic antibacterial activity against Acinetobacter baumannii AYE assessed as bacterial growth inhibition incubated for overnight in presence of PBMN by microbroth dilution method relative to control; type: functional; summary of the method: as §6
Acinetobacter baumannii [21] = assay: Synergistic antibacterial activity against Acinetobacter baumannii ATCC 17978 assessed as bacterial growth inhibition incubated for overnight in presence of PBMN by microbroth dilution method relative to control; type: functional; summary of the method: as §6
Pseudomonas aeruginosa [22] = assay: Synergistic antibacterial activity against Pseudomonas aeruginosa PAO1 assessed as bacterial growth inhibition incubated for overnight in presence of […] by microbroth dilution method relative to control; type: functional
Summary of the method: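 Fixed-concentration combination MIC in TSB. The first agent was set in a two-fold dilution series (100 µL/well), then 50 µL/well of the second agent at a fixed concentration was added; PMBN was fixed at 30 µg/mL. Bacteria at OD 0.02 (50 µL) went into 150 µL of compounds, overnight at 37 °C. MIC was the lowest concentration without visible growth (<0.1 OD600).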

Pseudomonas aeruginosa [23] = assay: Synergistic antibacterial activity against Pseudomonas aeruginosa NCTC 13437 assessed as bacterial growth inhibition incubated for overnight in presence of PBMN by microbroth dilution method relative to control; type: functional; summary of the method: as §6
Escherichia coli [24] = assay: Synergistic antibacterial activity against Escherichia coli NCTC 12923 assessed as bacterial growth inhibition incubated for overnight in presence of PBMN by microbroth dilution method relative to control; type: functional; summary of the method: as §6
Klebsiella pneumoniae [25] = assay: Synergistic antibacterial activity against Klebsiella pneumoniae NCTC 13368 assessed as fold change in rifampicin MIC at <=0.25 times MIC incubated for overnight by microbroth dilution checkerboard assay relative to rifampicin alone; type: functional; summary of the method: as §4
Acinetobacter baumannii [26] = assay: Synergistic antibacterial activity against Acinetobacter baumannii AYE assessed as fold change in rifampicin MIC at <=0.25 times MIC incubated for overnight by microbroth dilution checkerboard assay relative to rifampicin alone; type: functional; summary of the method: as §3
Acinetobacter baumannii [27] = assay: Synergistic antibacterial activity against Acinetobacter baumannii ATCC 17978 assessed as fold change in rifampicin MIC at <=0.25 times MIC incubated for overnight by microbroth dilution checkerboard assay relative to rifampicin alone; type: functional; summary of the method: as §3
Pseudomonas aeruginosa [28] = assay: Synergistic antibacterial activity against Pseudomonas aeruginosa PAO1 assessed as fold change in rifampicin MIC at <=0.25 times MIC incubated for overnight by microbroth dilution checkerboard assay relative to rifampicin alone; type: functional; summary of the method: as §5
Pseudomonas aeruginosa [29] = assay: Synergistic antibacterial activity against Pseudomonas aeruginosa NCTC 13437 assessed as fold change in rifampicin MIC at <=0.25 times MIC incubated for overnight by microbroth dilution checkerboard assay relative to rifampicin alone; type: functional; summary of the method: as §5
Escherichia coli [30] = assay: Synergistic antibacterial activity against Escherichia coli NCTC 12923 assessed as fold change in rifampicin MIC at <=0.25 times MIC incubated for overnight by microbroth dilution checkerboard assay relative to rifampicin alone; type: functional; summary of the method: as §3
Klebsiella pneumoniae [31] = assay: Antibacterial activity against Klebsiella pneumoniae M6 assessed as bacterial growth inhibition incubated for overnight by microbroth dilution method
Klebsiella pneumoniae [32] = assay: Antibacterial activity against ESBL Klebsiella pneumoniae NCTC 13368 assessed as bacterial growth inhibition incubated for overnight by microbroth dilution method
Enterococcus faecalis [33] = assay: Antibacterial activity against vancomycin sensitive Enterococcus faecalis NCTC 775 assessed as bacterial growth inhibition incubated for overnight by microbroth dilution method

SMILES	MIC (Pseudomonas aeruginosa [1]) [µg/mL]	MIC (Staphylococcus aureus [2]) [µg/mL]	MIC (Staphylococcus aureus [3]) [µg/mL]	MIC (Staphylococcus aureus [4]) [µg/mL]	MIC (Enterococcus faecalis [5]) [µg/mL]	MIC (Enterococcus faecium) [µg/mL]	MIC (Acinetobacter baumannii [6]) [µg/mL]	MIC (Acinetobacter baumannii [7]) [µg/mL]	MIC (Pseudomonas aeruginosa [8]) [µg/mL]	MIC (Escherichia coli [9]) [µg/mL]	MIC (Klebsiella pneumoniae [10]) [µg/mL]	MIC (Klebsiella pneumoniae [11]) [µg/mL]	MIC (Acinetobacter baumannii [12]) [µg/mL]	MIC (Acinetobacter baumannii [13]) [µg/mL]	MIC (Pseudomonas aeruginosa [14]) [µg/mL]	MIC (Pseudomonas aeruginosa [15]) [µg/mL]	MIC (Escherichia coli [16]) [µg/mL]	MIC (Staphylococcus aureus [17]) [µg/mL]	inhibition (INH) (Klebsiella pneumoniae [18]) [%]	inhibition (INH) (Klebsiella pneumoniae [19]) [%]	also measured
CCCCCCCCCCCCCCCCCCNC(=N)NCCCCN	> 128	8 (≈ 20.9 µM)	4 (≈ 10.5 µM)	2 (≈ 5.23 µM)	2 (≈ 5.23 µM)	2 (≈ 5.23 µM)	128 (≈ 334 µM)	16 (≈ 41.8 µM)	> 128	> 128	16	16	2	≤ 0.125	16	32	4	4 (≈ 10.5 µM)	<20	<20	inhibition (INH) (Acinetobacter baumannii [20]): <20%; inhibition (INH) (Acinetobacter baumannii [21]): <20%; inhibition (INH) (Pseudomonas aeruginosa [22]): <20%; inhibition (INH) (Pseudomonas aeruginosa [23]): <20%; inhibition (INH) (Escherichia coli [24]): <20%; fold change (FC) (Klebsiella pneumoniae [25]): 0; fold change (FC) (Acinetobacter baumannii [26]): >=4; fold change (FC) (Acinetobacter baumannii [27]): >=4; fold change (FC) (Pseudomonas aeruginosa [28]): 0; fold change (FC) (Pseudomonas aeruginosa [29]): 0; fold change (FC) (Escherichia coli [30]): 0; MIC (Klebsiella pneumoniae [31]): > 128 µg/mL; MIC (Klebsiella pneumoniae [32]): > 128 µg/mL; MIC (Enterococcus faecalis [33]): 2 µg/mL (≈ 5.23 µM)
CCCCC/C=C\C/C=C\CCCCCCCCNC(=N)NCCCCCCCCN	> 128	2 (≈ 4.6 µM)	4 (≈ 9.2 µM)	2 (≈ 4.6 µM)	4 (≈ 9.2 µM)	4 (≈ 9.2 µM)	16 (≈ 36.8 µM)	8 (≈ 18.4 µM)	> 128	8 (≈ 18.4 µM)	8	4	2	≤ 0.125	16	16	8	4 (≈ 9.2 µM)	<20	<20	inhibition (INH) (Acinetobacter baumannii [20]): <20%; inhibition (INH) (Acinetobacter baumannii [21]): <20%; inhibition (INH) (Pseudomonas aeruginosa [22]): <20%; inhibition (INH) (Pseudomonas aeruginosa [23]): <20%; inhibition (INH) (Escherichia coli [24]): <20%; fold change (FC) (Klebsiella pneumoniae [25]): >=4; fold change (FC) (Acinetobacter baumannii [26]): >=4; fold change (FC) (Acinetobacter baumannii [27]): 0; fold change (FC) (Pseudomonas aeruginosa [28]): 0; fold change (FC) (Pseudomonas aeruginosa [29]): 0; fold change (FC) (Escherichia coli [30]): 0; MIC (Klebsiella pneumoniae [31]): 16 µg/mL (≈ 36.8 µM); MIC (Klebsiella pneumoniae [32]): 32 µg/mL (≈ 73.6 µM); MIC (Enterococcus faecalis [33]): 8 µg/mL (≈ 18.4 µM)

Reference: ChEMBL document CHEMBL5357066, “Development of Novel Membrane Disrupting Lipoguanidine Compounds Sensitizing Gram-Negative Bacteria to Antibiotics” (ACS Med Chem Lett, 2024)
